The text below walks through data of ChEMBL document CHEMBL3351861, “New synthetic sulfone derivatives inhibit growth, adhesion and the leucine arylamidase APE2 gene expression of Candida albicans in vitro” (2015).

≈ marks a conversion by molar mass, not a printed value. Calls of active or inactive are those of the source. The rule behind the calls is not given here.

In test [1] the test system is Candida albicans. Description: Antifungal activity against Candida albicans CAI4 expressing delta-efg1 (EFG1) gene assessed as growth inhibition at 0.25 ug/ml by CLSI M27-A3 method. Format: functional. To be noted: read-out: GI. In short, it runs like this:
(§1)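 CLSI M27-A3 broth microdilution in RPMI, read after 48 h. Strains pre-grown 18 h in YEPD at 30°C. Final inoculum 0.5×10^2–2.5×10^3 cells/ml. Two-fold dilutions in RPMI came from a 1600 µg/ml stock in water with 9% DMSO; final DMSO was 0.09%. OD405 read, % inhibition = 100 − (CTW−SCW)/(GCW−SCW). Triplicate on three occasions, mean±SD.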

The subject of test [2] is Candida albicans. Description: Antifungal activity against Candida albicans CAI4 expressing delta-cph1/delta-efg1 gene assessed as growth inhibition at by CLSI M27-A3 method. Format: functional.
Test [3] has as its system Candida albicans. Description: Reduction in APE2 gene expression in compound pre-treated Candida albicans CAI4 expressing delta-efg1 (EFG1) gene grown on human Caco2 cells monolayer at 16 ug/ml pre-treated for 2 hrs measured after 6 hrs by RT-PCR method. It is filed as functional, Caco-2. In short, it runs like this:
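Caco-2 was seeded at 1.2×10^5 cells/ml in EMEM (10% FCS, 1 mM pyruvate, no antibiotics) for 18 h at 37°C, 5% CO2. Yeast (10^4 cfu/ml) was pre-incubated 2 h in RPMI with 16 µg/ml sulfone, washed, resuspended in RPMI and inoculated onto the monolayer at 37°C. APE2 mRNA was measured by SYBR qPCR against ACT1 (2^-ΔΔCt, 90028 calibrator), in triplicate.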

The subject of test [4] is Candida albicans. Nature of the test: Antifungal activity against Candida albicans CAI4 expressing delta-cph1 gene assessed as growth inhibition at 16 ug/ml by CLSI M27-A3 method. The note with it: read-out: GI. Format: functional. In short, it runs like this:
as §1

Test [5] relates to Candida albicans. Description: Antifungal activity against Candida albicans CAI4 expressing delta-efg1 (EFG1) gene assessed as growth inhibition at 16 ug/ml by CLSI M27-A3 method. It is filed as functional. The note with it: read-out: GI. The essentials: as §1
Test [6] relates to Candida albicans. Nature of the test: Antifungal activity against Candida albicans CAI4 expressing delta-cph1/delta-efg1 gene assessed as growth inhibition at 16 ug/ml by CLSI M27-A3 method. It is filed as functional. The note with it: read-out: GI. The essentials:
as §1

Test [7] concerns Candida albicans. Nature of the test: Antifungal activity against Candida albicans CAI4 expressing delta-efg1 gene assessed as growth inhibition at 8 ug/ml by CLSI M27-A3 method. It is filed as functional. The note with it: read-out: GI. The essentials:
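CLSI M27-A3 broth microdilution in RPMI. Final inoculum 0.5×10^2 to 2.5×10^3 cells/ml. Seven two-fold concentrations from 0.25 to 16 µg/ml, with DMSO held at 0.09% (v/v) in all wells. Compound-free growth controls and sterility controls are run for each strain. […] Triplicate on three occasions.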

Test [8] relates to Candida albicans. Nature of the test: Antifungal activity against Candida albicans 90028 assessed as growth inhibition at 4 ug/ml by CLSI M27-A3 method. Format: functional. The note with it: read-out: GI. In short, it runs like this: as §1
Test [9] relates to Candida albicans. Description: Antifungal activity against Candida albicans CAI4 expressing delta-cph1/delta-efg1 gene assessed as growth inhibition at 4 ug/ml by CLSI M27-A3 method. To be noted: read-out: GI. Format: functional. The essentials: as §1
Test [10] deals with Candida albicans. Description: Antifungal activity against Candida albicans CAI4 expressing delta-cph1 gene assessed as growth inhibition at 1 ug/ml by CLSI M27-A3 method. It is filed as functional. To be noted: read-out: GI. In short, it runs like this: as §1
The subject of test [11] is Candida albicans. Description: Antifungal activity against Candida albicans CAI4 expressing delta-cph1/delta-efg1 (EFG1) gene assessed as growth inhibition at 1 ug/ml by CLSI M27-A3 method. It is filed as functional. To be noted: read-out: GI. The essentials:
as §1

Test [12] deals with Candida albicans. Nature of the test: Antifungal activity against Candida albicans 90028 assessed as growth inhibition at 0.5 ug/ml by CLSI M27-A3 method. Format: functional. The note with it: read-out: GI. In short, it runs like this: as §1
For test [13], the system named is Candida albicans. Description: Antifungal activity against Candida albicans CAI4 expressing delta-efg1 gene assessed as growth inhibition at 0.5 ug/ml by CLSI M27-A3 method. Format: functional. To be noted: read-out: GI. In short, it runs like this:
as §1

In test [14] the test system is Candida albicans. Description: Antifungal activity against Candida albicans CAI4 expressing delta-efg1 (EFG1) gene assessed as growth inhibition at 0.5 ug/ml by CLSI M27-A3 method. It is filed as functional. The note with it: read-out: GI. The essentials:
as §1

Test [15] has as its system Candida albicans. Nature of the test: Inhibition of cell adhesion of compound pre-treated Candida albicans CAI4 expressing delta-efg1 gene to human Caco2 cells assessed as cell adhesion level at 16 ug/ml pre-incubated for 18 hrs by colony counting method (reference value: 2.1 +/- 3.52%). It is filed as functional, Caco-2. Details: scale not given: the % may be the effect or the level left.

For test [16], the system named is Candida albicans. Description: Inhibition of cell adhesion of compound pre-treated Candida albicans 90028 to human Caco2 cells assessed as cell adhesion level at 8 ug/ml pre-incubated for 18 hrs by colony counting method (reference value: 1.58 +/- 0.67%). Format: functional, Caco-2. Also on record: scale not given: the % may be the effect or the level left.
Test [17] deals with Candida albicans. Nature of the test: Inhibition of cell adhesion of compound pre-treated Candida albicans CAI4 expressing delta-cph1 gene to human Caco2 cells assessed as cell adhesion level at 2 ug/ml pre-incubated for 18 hrs by colony counting method (reference value: 1.6 +/- 0.65%). Format: functional, Caco-2. Details: scale not given: the % may be the effect or the level left.

The test system of test [18] is Candida albicans. Nature of the test: Inhibition of cell adhesion of compound pre-treated Candida albicans CAI4 expressing delta-efg1 (EFG1) gene to human Caco2 cells assessed as cell adhesion level at 2 ug/ml pre-incubated for 18 hrs by colony counting method (reference value: 2.6 +/- 2.33%). It is filed as functional, Caco-2. Also on record: scale not given: the % may be the effect or the level left.

The test system of test [19] is Candida albicans. Nature of the test: Reduction in APE2 gene expression in compound pre-treated Candida albicans CAI4 expressing delta-cph1/delta-efg1 (EFG1) gene grown under YEPD medium at 16 ug/ml pre-treated for 2 hrs measured after 18 hrs by RT-PCR method. Format: functional. The essentials: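 Blastoconidia from YEPD (10^4 cfu/ml) are washed and exposed 2 h to 16 µg/ml sulfone in YEPD. They are then washed and regrown 18 h at 30°C in YEPD before RNA extraction. Real-time RT-PCR uses SYBR Green with 250 nM primers and 60 ng cDNA: 95°C 15 min, then 45 cycles of 94°C 15 s and 60°C 1 min, plus a dissociation curve. APE2 is normalized to ACT1 by 2^-ΔΔCt with strain 90028 as calibrator; three experiments.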

The test system of test [20] is Candida albicans. Description: Inhibition of cell adhesion of compound pre-treated Candida albicans SC5314 to human Caco2 cells assessed as cell adhesion level at 8 ug/ml pre-incubated for 2 hrs by colony counting method (reference value: 1.1 +/- 1.1%). Also on record: scale not given: the % may be the effect or the level left.
In test [21] the test system is Candida albicans. Description: Inhibition of hyphae formation in Candida albicans 90028 assessed as appearance of spherical blastoconidia with polarly located budding without filament formation at 16 ug/ml incubated for 18 hrs by phase contrast microscopy.
The test system of test [22] is Candida albicans. Description: Inhibition of cell adhesion of compound pre-treated Candida albicans CAI4 expressing delta-efg1 (EFG1) gene to human Caco2 cells assessed as cell adhesion level at 8 ug/ml pre-incubated for 18 hrs by colony counting method (reference value: 2.6 +/- 2.33%). Also on record: scale not given: the % may be the effect or the level left. Format: functional, Caco-2.

`NNc1ccc(S(=O)(=O)C(Cl)(Br)Br)cc1[N+](=O)[O-]`: in the test on Candida albicans [1], the inhibition of growth at 0.25 µg/mL is 98.6%. Further, the MIC90 – broadly, the lowest concentration that inhibits either 90% of growth or 90% of the strains tested, depending on the study – in the test with Candida albicans [2] stood at 4 µg/mL (≈ 9.45 µM). Further, the “fold change (FC)” value in the test with Candida albicans [3] is given as 10.7. Moreover, the inhibition of growth at 16 µg/mL in the test on Candida albicans [4] was found to be 100%; in the test with Candida albicans [5], 99.8%; in the test with Candida albicans [6], 100%. Moreover, in the test with Candida albicans [7], the inhibition of growth at 8 µg/mL was 100%. Also, the inhibition of growth at 4 µg/mL in the test on Candida albicans [8] is 99.7%; with Candida albicans [9], 100%. Further, the inhibition of growth at 1 µg/mL in the test on Candida albicans [10] came to 99.8%; with Candida albicans [11], 98.8%. Further, the figures for the inhibition of growth at 0.5 µg/mL in the test on Candida albicans [12], with Candida albicans [13] and in the test with Candida albicans [14] were 81.8%, 97.9% and 98.8%, respectively. Besides, the Activity in the test on Candida albicans [15] was found to be 0.81%; in the test on Candida albicans [16], 2.66%; with Candida albicans [17] it was 0.51%; with Candida albicans [18], 0.51%; in the test with Candida albicans [20], 0.45%. The ΔCt in the test with Candida albicans [19] turned out to be 3.3. For the same compound, the result in the test on Candida albicans [21] was Active.

Regarding `O=[N+]([O-])c1cc(S(=O)(=O)C(Cl)(Cl)Br)ccc1Cl`, in the test on Candida albicans [1], the inhibition of growth at 0.25 µg/mL was 99%. Also, the MIC90 in the test on Candida albicans [2] stood at 16 µg/mL (≈ 41.7 µM). Moreover, the inhibition of growth at 16 µg/mL in the test with Candida albicans [4] stood at 99.6%; with Candida albicans [5], 99.5%; with Candida albicans [6] it was 99.5%. Also, the inhibition of growth at 8 µg/mL with Candida albicans [7] is 99.5%. Also, the inhibition of growth at 4 µg/mL with Candida albicans [8] worked out at 99.4%; in the test on Candida albicans [9], 99%. Besides, the inhibition of growth at 1 µg/mL with Candida albicans [10] turned out to be 97.8%; in the test on Candida albicans [11], 98.9%. The inhibition of growth at 0.5 µg/mL with Candida albicans [12] came out at 98.7%; with Candida albicans [13], 98.7%; with Candida albicans [14], 99%. The Activity with Candida albicans [15] is reported as 0.99%; with Candida albicans [16] it was 2.2%; in the test on Candida albicans [22], 1.13%; in the test on Candida albicans [17], 0.43%; with Candida albicans [20] it was 0.36%.

For the compound `O=[N+]([O-])c1cc(S(=O)(=O)C(Cl)Cl)ccc1Cl`, the inhibition of growth at 0.25 µg/mL with Candida albicans [1] is 95.2%. Also, the MIC90 with Candida albicans [2] turned out to be 16 µg/mL (≈ 52.5 µM). For the same compound, the inhibition of growth at 16 µg/mL in the test on Candida albicans [4] came to 99.6%; in the test on Candida albicans [5], 99.2%; with Candida albicans [6] it was 99.7%. Moreover, in the test on Candida albicans [7], the inhibition of growth at 8 µg/mL stood at 99.4%. For the same compound, the inhibition of growth at 4 µg/mL in the test on Candida albicans [8] and with Candida albicans [9] was 99.2% in each case. Besides, the inhibition of growth at 1 µg/mL in the test on Candida albicans [10] was 99.3%; in the test with Candida albicans [11], 99%. Moreover, the inhibition of growth at 0.5 µg/mL with Candida albicans [12] was 99.1%; in the test with Candida albicans [13], 99.4%; with Candida albicans [14], 95.4%. The Activity is on record as 1.06% in the test on Candida albicans [15], 2.05% with Candida albicans [16], 1.18% in the test on Candida albicans [22] and 0.8% with Candida albicans [17].
